Source: ChEMBL document CHEMBL2146423, “Photoresponsive 5'-cap for the reversible photoregulation of gene expression” (Bioorg Med Chem Lett, 2011)
Activity calls are given as the source filed them. The calls are words filed in the database; no cut-off is given here.

How the values were obtained:
[1] = tested on: Nucleic Acid; assay: Binding affinity to Aequorea victoria GFP mRNA in insect cell extract assessed as mRNA translational efficiency at 4.8 mM irradiated with 410 nm monochromatic light for 2 mins measured after 10 hrs by fluorescence assay relative to normal-capped mRNA; assay type: nucleic-acid assay
In short: (§1)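 Capped GFP mRNA made by in vitro T7 transcription (37 °C, 4 h; poly(A)30 template), DNase-digested and purified, then translated in insect cell extract. Before translation the mixture was irradiated at room temperature for 2 min at 410 nm (cis to trans) or 310 nm (trans to cis). GFP read by fluorescence.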

[2] = Thermal stability of the compound assessed as compound isomerization at 80 degC after 20 hrs; assay type: physicochemical
In short: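 Cis and trans isomers held at 80 °C for 20 h and checked for thermal isomerization. Isomers were generated with a 300 W xenon lamp at 25 °C, 2 cm from the source: 410 nm (103 mW/cm2) or 310 nm (81 mW/cm2), 2 min each. Isomer content measured by HPLC peak area.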

[3] = tested on: Nucleic Acid; assay: Binding affinity to Aequorea victoria GFP mRNA in insect cell extract assessed as inhibition of mRNA translation at 4.8 mM irradiated with 310 nm monochromatic light for 2 mins measured after 10 hrs by fluorescence assay; assay type: nucleic-acid assay; in short: as §1
[4] = tested on: Nucleic Acid; assay: Binding affinity to Aequorea victoria GFP mRNA in insect cell extract assessed as mRNA translational efficiency at 4.8 mM irradiated with 410 nm monochromatic light for 2 mins measured after 10 hrs by fluorescence assay; assay type: nucleic-acid assay; in short: as §1
[5] = tested on: Nucleic Acid; assay: Binding affinity to Aequorea victoria GFP mRNA in insect cell extract assessed as increase in mRNA translation at 4.8 mM irradiated with 310 nm monochromatic light for 2 mins measured after 130 mins by time course fluorescence assay; assay type: nucleic-acid assay
In short: (§2)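 GFP mRNA capped at the 5' end during in vitro T7 transcription (37 °C, 4 h; PCR template carrying a 30-base poly(A) tail), then DNase-treated and purified. Translated in insect cell extract. Sample irradiated 2 min at 310 nm at 0 and 130 min and 2 min at 410 nm at 60 min. GFP fluorescence (ex 480 nm, em 509 nm) recorded over time, with normal-capped mRNA run alongside.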

[6] = tested on: Nucleic Acid; assay: Binding affinity to Aequorea victoria GFP mRNA in insect cell extract assessed as increase in mRNA translation at 4.8 mM irradiated with 310 nm monochromatic light for 2 mins measured up to 60 mins by time course fluorescence assay; assay type: nucleic-acid assay; in short: as §2
[7] = tested on: Nucleic Acid; assay: Binding affinity to Aequorea victoria GFP mRNA in insect cell extract assessed as inhibition of mRNA translation at 4.8 mM irradiated with 410 nm monochromatic light for 2 mins measured after 10 hrs by fluorescence assay; assay type: nucleic-acid assay; in short: as §1

Stability [2] | inhibition [3] | SMILES | further results
Stable | – | CCN(CC)CC.CCN(CC)CC.C[n+]1c(/C=C\c2ccccc2)n([C@@H]2O[C@H](COP(=O)([O-])OP(=O)(O)OP(=O)(O)OC[C@H]3O[C@@H](n4cnc5c(=O)[nH]c(N)nc54)[C@H](O)[C@@H]3O)[C@@H](O)[C@H]2O)c2nc(N)[nH]c(=O)c21 | fold change (FC) [1]: 2.2
Stable | – | CCN(CC)CC.CCN(CC)CC.C[n+]1c(/C=C/c2ccccc2)n([C@@H]2O[C@H](COP(=O)([O-])OP(=O)(O)OP(=O)(O)OC[C@H]3O[C@@H](n4cnc5c(=O)[nH]c(N)nc54)[C@H](O)[C@@H]3O)[C@@H](O)[C@H]2O)c2nc(N)[nH]c(=O)c21 | –

More lines, now with the values behind:

SMILES | Stability [2] | inhibition [3] | further results
CCN(CC)CC.CCN(CC)CC.C[n+]1c(/C=C/c2ccc3c(c2)Cc2ccccc2-3)n([C@@H]2O[C@H](COP(=O)([O-])OP(=O)(O)OP(=O)(O)OC[C@H]3O[C@@H](n4cnc5c(=O)[nH]c(N)nc54)[C@H](O)[C@@H]3O)[C@@H](O)[C@H]2O)c2nc(N)[nH]c(=O)c21 | Stable | Active | –
CCN(CC)CC.CCN(CC)CC.C[n+]1c(/C=C\c2ccc3ccccc3c2)n([C@@H]2O[C@H](COP(=O)(O)OP(=O)(O)OP(=O)([O-])OC[C@H]3O[C@@H](n4cnc5c(=O)[nH]c(N)nc54)[C@H](O)[C@@H]3O)[C@@H](O)[C@H]2O)c2nc(N)[nH]c(=O)c21 | Stable | – | Activity [4]: Active
CCN(CC)CC.CCN(CC)CC.C[n+]1c(/C=C/c2ccc3ccccc3c2)n([C@@H]2O[C@H](COP(=O)([O-])OP(=O)(O)OP(=O)(O)OC[C@H]3O[C@@H](n4cnc5c(=O)[nH]c(N)nc54)[C@H](O)[C@@H]3O)[C@@H](O)[C@H]2O)c2nc(N)[nH]c(=O)c21 | Stable | Active | Activity [5]: inactive; Activity [6]: inactive
CCN(CC)CC.CCN(CC)CC.C[n+]1c(/C=C\c2ccc3c(c2)Cc2ccccc2-3)n([C@@H]2O[C@H](COP(=O)(O)OP(=O)(O)OP(=O)([O-])OC[C@H]3O[C@@H](n4cnc5c(=O)[nH]c(N)nc54)[C@H](O)[C@@H]3O)[C@@H](O)[C@H]2O)c2nc(N)[nH]c(=O)c21 | Stable | – | inhibition [7]: Active
